For 17 molecules, EC50, selectivity ratio and CC50 results are on record in ChEMBL document CHEMBL3580529, “Limonoids with Anti-HIV Activity from Cipadessa cinerascens” (J Nat Prod, 2015).

Some results are limits rather than exact numbers.

For series [1], the system named is Human immunodeficiency virus 1. Briefly: Antiviral activity against HIV1 NL4-3 infected in human MT4 cells assessed as inhibition of virus-induced cytopathic effect incubated for 3 to 4 days by MTT assay. In kind it is functional, organism-based. Conditions: Human immunodeficiency virus 1, NL4-3, MT4. In short, it runs like this: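 MT-4 cells seeded with serial compound dilutions, then infected with HIV-1 NL4-3 at final MOI 0.03; 37 °C, 5% CO2, humidified, 3 or 4 days. MTT (5 mg/mL in PBS) added for 3 h, cells lysed in 10% Triton X-100/acidified 2-propanol, absorbance 570 nm. EC50 = concentration giving 50% protection against HIV-induced cytopathic effect.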

The nature of series [2]: Selectivity index, ratio of CC50 against human MT4 cells to EC50 for HIV1 NL4-3 infected in human MT4 cells. The series is classed as toxicity, cell-based. Conditions: MT4 cells (CC50) and HIV1 NL4-3 infected MT4 cells (EC50). Summed up:
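SI calculated as CC50 (MT-4 cytotoxicity, MTT read-out) divided by EC50 (protection of MT-4 cells from HIV-1 NL4-3 cytopathic effect, MOI 0.03), both from parallel 3–4 day assays at 37 °C.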

Series [3] is described as follows: Cytotoxicity against human MT4 cells assessed as reduction in cell viability incubated for 3 to 4 days by MTT assay. In kind it is cell-based. In short, it runs like this: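 Serially diluted compounds on MT-4 cells, 37 °C, 5% CO2, humidified, 3 or 4 days; viability by MTT (5 mg/mL in PBS, 3 h), formazan solubilized with 10% Triton X-100 in acidified 2-propanol, read at 570 nm. CC50 = concentration killing 50% of MT-4 cells.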
On the technique in general: Tetrazolium assays rely on reduction of a dye to a coloured formazan, in cell work by metabolically active cells.

In the case of `COC(=O)C[C@H]1C(C)(C)[C@H](OC(C)=O)[C@H](O)[C@@H]2O[C@]34CC(=O)O[C@@H](c5ccoc5)[C@]3(C)[C@@H](O)[C@@H](C(=O)[C@@H]4C)[C@@]21C`, in series [1], the concentration for a half-maximal effect (EC50) (as a rule, the concentration that produces a half-maximal response) was over 100 µM.

As for `C=C1[C@@H]2C[C@@]3(C)[C@H](C4=C[C@@H](O)OC4=O)OC(=O)C[C@]13O[C@H]1C[C@@H](OC(C)=O)C(C)(C)[C@H](CC(=O)OC)[C@@]1(C)C2=O`, the EC50 in series [1] is over 100 µM.

For `COC(=O)C[C@H]1C(C)(C)[C@H](OC(C)=O)[C@H](O)[C@@H]2OC3=C(C)C4=CC(=O)O[C@@H](c5ccoc5)[C@]4(C)[C@@H](O)[C@@H]3[C@@]21C`, in series [1], the EC50 was over 100 µM.

As for `COC(=O)C[C@H]1C(C)(C)[C@H](OC(C)=O)[C@H](OC(C)=O)[C@@H]2O[C@]34CC(=O)O[C@@H](c5ccoc5)[C@]3(C)[C@@H](O)[C@@H](C(=O)[C@@H]4C)[C@@]21C`, in series [1], the EC50 is over 100 µM.

As for `C=C1[C@H]2C(=O)[C@@]3(C)[C@@H](O[C@@]14CC(=O)O[C@@H](c1ccoc1)[C@]4(C)[C@H]2O)[C@@H](OC(C)=O)[C@@H](OC(C)=O)C(C)(C)[C@@H]3CC(=O)OC`, the EC50 in series [1] was over 100 µM.

With `COC(=O)C[C@H]1C(C)(C)[C@H](OC(C)=O)C[C@@H]2O[C@]34CC(=O)O[C@@H](c5ccoc5)[C@]3(C)[C@@H](O)[C@@H](C(=O)[C@@H]4C)[C@@]21C`, the EC50 in series [1] was over 100 µM.

For the molecule `C=C1[C@@H]2C[C@@]3(C)[C@H](c4ccoc4)OC(=O)C[C@]13O[C@H]1C[C@@H](O)C(C)(C)[C@H](CC(=O)OC)[C@@]1(C)C2=O`, in series [1], the EC50 is over 100 µM.

Take `C=C1[C@H]2C(=O)[C@@]3(C)[C@@H](O[C@@]14CC(=O)O[C@@H](C1=C[C@@H](O)OC1=O)[C@]4(C)[C@H]2OC(C)=O)[C@@H](OC(C)=O)[C@@H](OC(C)=O)C(C)(C)[C@@H]3CC(=O)OC`: in series [1], the 50% effective concentration (EC50) was over 100 µM.

As for `C=C1[C@H]2C(=O)[C@@]3(C)[C@@H](O[C@@]14CC(=O)O[C@@H](c1ccoc1)[C@]4(C)[C@H]2O)[C@@H](O)[C@@H](OC(C)=O)C(C)(C)[C@@H]3CC(=O)OC`, in series [1], the 50% effective concentration (EC50) came to 5.5 µM. In addition, the selectivity ratio in series [2] is over 7.2. Besides, the CC50 (usually the concentration at which the toxic effect on the cells reaches its halfway point) in series [3] was over 40 µM.

For `COC(=O)C[C@H]1C(C)(C)[C@H](O)[C@H](O)[C@@H]2OC3=C(C)C4=CC(=O)O[C@@H](c5ccoc5)[C@]4(C)[C@@H](O)[C@@H]3[C@@]21C`, the concentration for a half-maximal effect (EC50) in series [1] was over 100 µM.

Turning to `COC(=O)C[C@H]1C(C)(C)[C@H](OC(C)=O)[C@H](OC(C)=O)[C@@H]2O[C@]34CC(=O)O[C@@H](c5ccoc5)[C@]3(C)[C@@H](O)[C@@H](C(=O)[C@@]4(C)O)[C@@]21C`, the EC50 in series [1] was over 100 µM.

For the molecule `COC(=O)C[C@H]1C(C)(C)[C@H](OC(C)=O)[C@H](OC(C)=O)[C@@H]2O[C@]34CC(=O)O[C@@H](c5ccoc5)[C@]3(C)[C@@H](O)[C@@H](C(=O)[C@]4(C)O)[C@@]21C`, the EC50 in series [1] is over 100 µM.

As to `C=C1[C@H]2C(=O)[C@@]3(C)[C@@H](O[C@@]14CC(=O)O[C@@H](C1=C[C@@H](O)OC1=O)[C@]4(C)[C@H]2OC(C)=O)[C@@H](OC(C)=O)CC(C)(C)[C@@H]3CC(=O)OC`, in series [1], the half-maximal effective concentration (EC50) was over 100 µM.

`Cc1ccnc2c1NC(=O)c1cccnc1N2C1CC1` [NEVIRAPINE]: the 50% effective concentration (EC50) in series [1] stood at 0.1 µM. Also, the selectivity ratio in series [2] is over 833.

Take `CCC(C)C(O)C(=O)O[C@H]1[C@H](OC=O)[C@H]([C@@]2(C)[C@@H](OC(C)=O)CC(=O)O[C@](C)(COC(C)=O)[C@@H]2CC(=O)OC)C(COC)=C2[C@H](O)C[C@@H](c3ccoc3)[C@@]21C` (some centres not stated): in series [1], the concentration for a half-maximal effect (EC50) stood at 6.1 µM. In addition, the selectivity ratio in series [2] is over 6.5. Besides, the CC50 in series [3] is over 40 µM.

On to `COC(=O)C[C@H]1C(C)(C)[C@H](O)[C@H](O)[C@@H]2OC3=C(C)C4=CC(=O)O[C@@H](c5ccoc5)[C@]4(C)C[C@@H]3[C@@]21C`, for which the half-maximal effective concentration (EC50) in series [1] is over 100 µM.

`C=C1[C@H]2C(=O)[C@@]3(C)[C@@H](O[C@@]14CC(=O)O[C@@H](c1ccoc1)[C@]4(C)[C@H]2OC(C)=O)[C@@H](O)[C@@H](OC(C)=O)C(C)(C)[C@@H]3CC(=O)OC`: the EC50 in series [1] is over 100 µM.
